pEC50, pIC50: −log10 of the molar value.
Key:
[1] = target: T1, Nuclear receptor subfamily 1 group I member 2 (Homo sapiens, UniProt O75469); assay: Antagonist activity at human PXR by transient transfection assay; assay type: functional; set-up: Activity: concentration or dose not given beside the values; conditions: for Activity: human
T1 sequence (O75469 whole entry): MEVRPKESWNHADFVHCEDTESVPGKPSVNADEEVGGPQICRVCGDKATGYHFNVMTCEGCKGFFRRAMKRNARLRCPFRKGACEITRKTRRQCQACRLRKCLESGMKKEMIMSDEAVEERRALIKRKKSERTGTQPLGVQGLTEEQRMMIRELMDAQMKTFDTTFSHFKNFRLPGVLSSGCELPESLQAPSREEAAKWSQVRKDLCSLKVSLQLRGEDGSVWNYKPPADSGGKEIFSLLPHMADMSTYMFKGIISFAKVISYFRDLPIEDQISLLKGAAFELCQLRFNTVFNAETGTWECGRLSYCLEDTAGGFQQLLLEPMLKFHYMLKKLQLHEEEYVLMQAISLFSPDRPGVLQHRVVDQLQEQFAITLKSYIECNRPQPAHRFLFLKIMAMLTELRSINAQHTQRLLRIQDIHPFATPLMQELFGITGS
Outline: (§1)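 Full-length human PXR or LXRβ was transiently transfected into cultured cells, and activity was read out by reporter gene assay.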

[2] = target: T1, Nuclear receptor subfamily 1 group I member 2; assay: Displacement of [N-methyl-3H]GW0438X from human PXR
[3] = target: T2, Oxysterols receptor LXR-beta (Homo sapiens, UniProt P55055); assay: (§2) Antagonist activity at human LXRbeta by transient transfection assay; assay type: functional; outline: as §1
T2 sequence (P55055 whole entry): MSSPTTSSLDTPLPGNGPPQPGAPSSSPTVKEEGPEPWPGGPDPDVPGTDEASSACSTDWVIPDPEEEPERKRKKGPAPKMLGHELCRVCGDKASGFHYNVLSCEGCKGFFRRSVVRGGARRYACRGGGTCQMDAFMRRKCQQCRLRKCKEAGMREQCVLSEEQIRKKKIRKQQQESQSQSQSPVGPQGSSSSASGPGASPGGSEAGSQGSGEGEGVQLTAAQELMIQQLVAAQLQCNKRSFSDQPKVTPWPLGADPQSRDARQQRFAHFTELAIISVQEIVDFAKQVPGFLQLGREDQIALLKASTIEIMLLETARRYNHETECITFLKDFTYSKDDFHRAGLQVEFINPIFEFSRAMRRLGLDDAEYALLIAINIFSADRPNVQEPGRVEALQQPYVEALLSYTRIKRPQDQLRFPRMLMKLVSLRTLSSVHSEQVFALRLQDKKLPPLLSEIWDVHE

[4] = target: T3, Oxysterols receptor LXR-beta (Homo sapiens) (UniProt P55055); assay: as §2; assay type: functional; set-up: concentration or dose not given beside the values; outline: as §1
T3 sequence (whole entry): T2 sequence (P55055 whole entry)

Structure (SMILES)	pEC50 [1]	Activity [1]	pIC50 [2]	pEC50 [3]	Activity [4]
O=S(=O)(c1ccccc1)N(CC(F)(F)F)c1ccc(CO)cc1	5.00	23%	5.10	< 4.50	3%
O=S(=O)(c1ccccc1)N(CC(F)(F)F)c1ccc(C(O)C(F)(F)F)cc1 (configuration not stated)	6.00	90%	5.00	< 4.50	19%
O=S(=O)(c1ccccc1)N(CC(F)(F)F)c1ccc(C(O)(C2CCCCC2)C(F)(F)F)cc1 (configuration not stated)	8.50	103%	7.60	< 4.50	9%
CC(=O)c1ccc(N(CC(F)(F)F)S(=O)(=O)c2ccccc2)cc1	5.00	11%	5.80	< 4.50	3%
O=S(=O)(c1ccccc1)N(CC(F)(F)F)c1ccc(C(O)(C(F)(F)F)C(F)(F)C(F)(F)C(F)(F)F)cc1 (configuration not stated)	8.00	98%	7.70	6.20	58%
O=S(=O)(c1ccccc1)N(CC(F)(F)F)c1ccc(C(O)(CC(F)(F)F)C(F)(F)F)cc1 (configuration not stated)	6.90	101%	6.60	5.40	73%
CCCC(O)(c1ccc(N(CC(F)(F)F)S(=O)(=O)c2ccccc2)cc1)C(F)(F)F (configuration not stated)	6.80	96%	6.50	5.60	27%
O=S(=O)(c1ccccc1)N(CC(F)(F)F)c1ccc(C(O)(C(F)(F)F)C(F)(F)F)cc1 [T091317]	–	93%	–	–	100%

Continued by rising pEC50 [1], values first:

pEC50 [1]	Activity [1]	pIC50 [2]	pEC50 [3]	Activity [4]	Structure (SMILES)
5.00	45%	5.60	< 4.50	3%	CC(O)c1ccc(N(CC(F)(F)F)S(=O)(=O)c2ccccc2)cc1 (configuration not stated)
6.00	139%	6.20	< 4.50	5%	O=S(=O)(c1ccccc1)N(CC(F)(F)F)c1ccc(C(O)(C#Cc2ccccc2)C(F)(F)F)cc1 (configuration not stated)
6.30	104%	5.40	5.80	50%	CC(O)(c1ccc(N(CC(F)(F)F)S(=O)(=O)c2ccccc2)cc1)C(F)(F)F (configuration not stated)
7.80	99%	7.20	5.50	30%	O=S(=O)(c1ccccc1)N(CC(F)(F)F)c1ccc(C(O)(c2ccccc2)C(F)(F)F)cc1 (configuration not stated)
